GPR7 antagonist: antagonists of human GPR7 (neuropeptides B/W receptor 1); 290,000 compounds, 1.1% hits; AID 1861; inhibition, % at 4.4 µM; GPR7-expressing cells, fluorescence antagonist assay; in the data active = inhibition above about 16%, passing the limit was not always enough;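 also: cells stimulated with the agonist NPW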
OX1R antag-1: blocks the human orexin 1 receptor | O43613 | OX1R-expressing cells, FRET antagonist read-out | inhibition, % at 6.6 µM | 330,000 compounds, 1.8% hits | AID 485270; in the data active = inhibition mostly above about 38%, no sharp cut-off; inactive = mostly below about 40%
TAAR1 antag: human TAAR1 antagonism | 360,000 compounds, 1.5% hits | Q96RJ0 | inhibition, % at 3 µM | CHO RD-HGA16 TAAR1, Fluo-8 calcium fluorescence, antagonist;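 active = inhibition above a per-plate cutoff, the mean inhibition of test compounds on that plate plus 3 SD, cut at about 49% in these data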
Target sequence (Q96RJ0 whole entry, looked up): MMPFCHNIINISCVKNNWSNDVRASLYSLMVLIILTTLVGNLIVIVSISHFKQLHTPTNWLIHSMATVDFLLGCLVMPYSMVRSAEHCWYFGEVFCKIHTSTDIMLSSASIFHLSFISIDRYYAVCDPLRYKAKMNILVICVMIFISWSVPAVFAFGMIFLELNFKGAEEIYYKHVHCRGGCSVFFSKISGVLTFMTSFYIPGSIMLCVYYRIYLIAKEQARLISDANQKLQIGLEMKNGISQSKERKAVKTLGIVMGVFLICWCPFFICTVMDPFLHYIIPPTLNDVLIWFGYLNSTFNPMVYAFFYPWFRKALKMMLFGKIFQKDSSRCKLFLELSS
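Test system: hTAAR1-expressing CHO RD-HGA16 cells, Gα16-coupled; Probe or stimulus: EC80 β-phenethylamine stimulus; Compound dosing: single nominal final test compound concentration of 3 µM; Timing: 140 s kinetic read after compound, 140 s after agonist; Signal: Fluo-8 calcium-sensitive fluorescence; Measure: % inhibition of agonist calcium response; Controls: DMSO and EC80 PEA controls.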
CHO parental Ca: counter-screen for OX1R antagonists: effect in parental CHO cells | 330,000 compounds, 0.63% hits | inhibition, % at 5.6 µM | parental CHO-K1, ATP-induced calcium, Fluo-8 fluorescence;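 active = inhibition above that plate's mean sample inhibition plus 3 SD, cut at about 26% in these data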
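Test system: untransfected parental CHO cell line; also added: ATP stimulus; dosing: 5.6 µM, single dose; signal: calcium-sensitive Fluo-8 fluorescence; measure: percent inhibition of ATP-evoked calcium rise, normalized to controls; benchmarks: low control ATP plus DMSO, high control DMSO only; replication: one well per compound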
OX1R antag-2: blocks the human orexin 1 receptor; CHO/OX1R cells, Fluo-8 calcium fluorescence, orexin A; inhibition, % at 5 µM; O43613; AID 434989; 330,000 compounds, 0.43% hits;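 active = inhibition above its plate's threshold, mean inhibition of all tested compounds on the plate plus 3 SD, cut at about 37% in these data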
TAAR1 agonist: agonists of human TAAR1; CHO RD-HGA16 TAAR1, Fluo-8 calcium fluorescence; vehicle wells 0%, saturating PEA agonist 100%; activation, % at 3 µM; 360,000 compounds, 0.99% hits;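 active = activation above the mean activation of all test compounds in the run plus 3 SD, cut at about 38% in these data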
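Test system: RD-HGA16 (CHO) cells co-expressing Gα16 and hTAAR1 / Benchmarks: DMSO vehicle as 0%, PEA at EC100 as 100% / Repeats: no replicates (n 1) / Measure: % activation from peak over basal fluorescence ratio, DMSO-to-PEA scaled / Timing: 17-24 h plating, Fluo-8 75 min 37 °C, 30 min RT / Technique: kinetic Fluo-8 calcium fluorescence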
A number is an active result; 0 = inactive; - = no result given. Only some compounds are listed: those with a hit (about 4.5% of all), similar ones and a draw of the others.

SMILES	GPR7 antagonist	OX1R antag-1	TAAR1 antag	CHO parental Ca	OX1R antag-2	TAAR1 agonist
CC1CCC(C(C)C)C(OC(=O)Cn2c(COc3ccccc3)[n+](C)c3ccccc32)C1 (stereo not given)	58.3	0	0	50.1	35.7	0
CSCCC(c1nnnn1C1CCCCC1)N1CCC(n2c(=O)[nH]c3ccccc32)CC1 (stereo not given)	-	-	62.3	-	-	0
COC(=O)C1=C(c2ccc3ccccc3c2)C[C@@H]2CC[C@H]1N2C(=O)NCc1ccco1	-	0	0	0	0	0
O=P(Nc1ccccc1)(Nc1ccccc1)Oc1cccc(Cl)c1	0	0	52.3	0	0	0
CC1CC(C)CN(CC(=O)c2ccc(OC(F)F)cc2)C1 (stereo not given)	0	0	0	0	0	41.8
O=C(NC(=C(Cl)Cl)P(=O)(c1ccccc1)c1ccccc1)c1ccccc1	0	69.0	0	0	0	0
C[C@]12CCC3C(CC[C@H]4C[C@@H](O)CC[C@]34C)C1[C@H]1CN=N[C@H]1[C@@H]2O (stereo not given in full)	-	0	0	0	0	0
CS(=O)(=O)c1ccc(C2=C(CNC(=O)c3ccncc3)[C@H]3CC[C@@H](C2)N3CCOc2ccccc2)cc1	-	-	0	-	-	0
COc1cc(OC)c(OC)cc1CN1CCN(C(=O)Cc2ccccc2)CC1	0	0	0	0	0	0
C[C@]12CC[C@H](O)CC1=CC(=O)C1C2CC[C@]2(C)C(=O)CCC12 (stereo not given in full)	-	0	0	0	0	0
c1ccc(CCNCc2cccs2)cc1	0	-	0	-	-	38.9
CN(C)c1ccc(C2C3C=CC(C3)C2(C#N)C(=O)O)c(Br)c1 (stereo not given)	0	0	0	0	0	0
COc1ccc(OC)c(NP(=O)(Oc2ccccc2)Oc2ccccc2)c1	0	-	0	-	-	0
O=C(NCC1=C(c2ccc3ccccc3c2)C[C@@H]2CC[C@H]1N2Cc1ccco1)c1cccnc1	-	-	0	-	-	0
O=C(CSC1c2ccccc2-c2ccccc21)N/N=C/c1ccccc1C(=O)O	0	53.6	0	0	0	0
COC(=O)C1=C(c2ccc(F)cc2OCc2ccccc2)C[C@@H]2CC[C@H]1N2C(=O)NCc1ccc(F)cc1	-	0	0	0	0	0
COc1cc2c(cc1OC)CN(c1ccc([N+](=O)[O-])c(C(F)(F)F)c1)CC2	0	47.7	0	0	0	0
CNCC(O)c1cc(OCc2ccccc2)c(OCc2ccccc2)cc1F (stereo not given)	-	0	0	0	0	45.3
CC(=O)Nc1ccccc1C(=O)OCc1ccc(C(=O)c2ccccc2)cc1	0	0	0	0	0	0
C[N+]1(C)C2CC(OC(=O)[C@H](CO)c3ccccc3)CC1C1OC12 (stereo not given in full)	-	0	0	0	0	0
O=c1[nH]c2ccccc2n1C1CCN(C(c2nnnn2C2CCCCC2)C2CC2)CC1 (stereo not given)	-	-	52.0	-	-	58.1
O=C1NC(=O)C(=Cc2coc3ccc(O)cc3c2=O)C(=O)N1	0	0	0	0	0	0
O=c1[nH]c2ccccc2n1C1CCN(C(c2nnnn2Cc2ccccc2)C2CC2)CC1 (stereo not given)	-	-	63.1	-	-	0
O=c1[nH]c2ccccc2n1C1CCN(C(c2nnnn2C2CCCC2)C2CC2)CC1 (stereo not given)	-	-	0	-	-	0
CCC(=O)OC1CCC2C3CCC4CC(=O)C=CC4(C)C3CCC12C (stereo not given)	-	-	0	-	-	0
SMILES	GPR7 antagonist	OX1R antag-1	TAAR1 antag	CHO parental Ca	OX1R antag-2	TAAR1 agonist
COc1ccc(NP(=O)(Oc2ccccc2OC)Oc2ccccc2OC)cc1	0	0	59.3	0	0	0
COC1CCCCC1NCCc1ccccc1 (stereo not given)	0	0	0	0	0	38.0
COc1ccc(NP(=O)(Nc2ccc(OC)cc2)Oc2ccccc2)cc1	0	0	0	0	0	0
CC(C)(C)n1nnnc1C(CCc1ccccc1)N1CCC(n2c(=O)[nH]c3ccccc32)CC1 (stereo not given)	-	-	0	-	-	0
CN(C)c1ccc(/C=C/[N+](=O)[O-])cc1	19.3	58.3	0	0	0	40.1
CC[C@]12C=CCN3CCC4(c5cc(Br)c(OC)cc5N(C)C4[C@@](O)(C(=O)OC)[C@@H]1OC(C)=O)C32 (stereo not given in full)	0	0	0	0	0	0
O=C1C(Br)C2CCC1C2C(=O)O (stereo not given)	-	-	0	-	-	0

High-throughput results as filed in PubChem.
